High-throughput results: PubChem BioAssay, The Scripps Research Institute Molecular Screening Center
NPY Y2 blocker: NPY-Y2 receptor antagonists, primary screen, cell-based; Neuropeptide Y receptor type 2 (Homo sapiens), P49146; NPY-Y2 expressing cells, antagonist mode; inhibition, % at 2.7 µM; actives 0.99% (n = 140,000); AID 793, 2007;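 note: 0% = vehicle with agonist challenge and 100% = reference antagonist with challenge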
Target sequence (P49146 whole entry, looked up): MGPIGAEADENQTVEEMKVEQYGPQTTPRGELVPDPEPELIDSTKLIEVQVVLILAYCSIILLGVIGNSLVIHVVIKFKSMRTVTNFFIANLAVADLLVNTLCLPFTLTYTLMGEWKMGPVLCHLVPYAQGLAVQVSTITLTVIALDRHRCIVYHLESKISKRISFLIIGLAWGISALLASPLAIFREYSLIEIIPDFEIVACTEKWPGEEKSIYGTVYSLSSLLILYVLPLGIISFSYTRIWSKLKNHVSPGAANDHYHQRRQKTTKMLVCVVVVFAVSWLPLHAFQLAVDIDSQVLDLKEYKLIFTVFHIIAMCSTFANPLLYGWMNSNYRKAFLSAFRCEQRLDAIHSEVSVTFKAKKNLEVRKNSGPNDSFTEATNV
NPY-Y2 PAM-ag: NPY-Y2 potentiators or agonists, primary screen, cell-based | Neuropeptide Y receptor type 2 (Homo sapiens), P49146 | cells expressing NPY-Y2, potentiator/agonist read-out | activation, % at 3.6 µM | actives 0.45% (n = 220,000) | AID 1359, 2008; in the data active = activation above about 27%;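 note: cells stimulated with NPY near EC25 plus isoproterenol at EC100; 0% = vehicle plus submaximal agonist and 100% = vehicle plus saturating agonist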
NPY Y1 blocker: NPY-Y1 receptor antagonists, primary screen, cell-based; inhibition, % at 3.6 µM; Neuropeptide Y receptor type 1 (Homo sapiens), P25929; HEK293-CNG Y1 cells, membrane potential fluorescence; NPY at EC95, then isoproterenol; actives 1% (n = 200,000);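 active = inhibition above the campaign mean inhibition of all tested compounds plus 3 SD, cut at about 20% in these data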;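 note: 0% = DMSO wells given NPY plus isoproterenol and 100% = isoproterenol alone without NPY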
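Material: HEK293 Y1/CNG channel cell line | Also added: NPY (25 nM), isoproterenol (1 µM), Ro 20-1724 (25 µM) | Compound: One concentration, 3.6 µM, in 0.4% DMSO | Schedule: 3 h dye uptake, 1 h room-temperature compound, 45 min post-isoproterenol | Signal: Membrane-potential fluorescent dye readout | Read-out: % inhibition of NPY effect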
NPY-Y1 PAM-ag: NPY-Y1 receptor potentiators or agonists, primary screen, cell-based; actives 0.37% (n = 220,000); NPY-Y1 expressing cells, potentiator/agonist activation; activation, % at 3.6 µM; Neuropeptide Y receptor type 1 (Homo sapiens), P25929; in the data active = activation above about 33%, passing the limit was not always enough;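 note: cells stimulated with NPY at EC10 then isoproterenol at EC100; 0% = low agonist plus stimulus and 100% = saturating agonist plus stimulus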
NPY1 antag conf: NPY-Y1 receptor antagonists, retest of hits, confirmation, HEK293-CNG cells, membrane potential fluorescence, triplicate; actives 21% (n = 1,200); inhibition, % at 3.6 µM; AID 1254, 2008; shares compounds with NPY Y1 blocker; cAMP; NPY challenge against isoproterenol-raised cAMP; in the data active = inhibition above about 20%;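 note: 0% = vehicle with agonist plus stimulus and 100% = stimulus alone without agonist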
NPY-Y2 antag ct: NPY-Y2 receptor antagonists, selectivity check, confirmation, counter-screen for NPY-Y1 antagonist project, HEK293-CNG cells, membrane potential fluorescence, triplicate | inhibition, % at 3.6 µM | actives 28% (n = 1,200) | antagonism; cells given NPY, then isoproterenol | shares compounds with NPY Y1 blocker;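 note: 0% = DMSO with agonist challenge and 100% = reference antagonist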
* hit, by the source's call; nt = no result shown. An excerpt weighted towards active compounds, which were near 1.9% of everything screened. Cut-off read from the data, not from the text of the source, unless noted: active = inhibition above about 17%; inactive = the rest.

SMILES	NPY Y2 blocker	NPY-Y2 PAM-ag	NPY Y1 blocker	NPY-Y1 PAM-ag	NPY1 antag conf	NPY-Y2 antag ct
CCn1c(Sc2nc(C)nc3scc(-c4cccs4)c23)n[nH]c1=O	1.9	-2.2	20.5*	-2.8	6.6	36.8*
COc1ccccc1NC(=O)c1oc2ccc(C)cc2c1C	11.7	-16.8	21.7*	-40.7	7.0	16.5
Nc1nn(-c2ccccc2)nc1C(=O)OCc1ccccc1F	nt	-15.0	30.1*	-27.1	8.0	6.9
CCCCc1ccc(NC(=S)NCc2ccc(OC)cc2)cc1	nt	-10.9	1.2	-9.9	nt	nt
Cc1cccc(NC(=S)NC(=O)c2cc(-c3ccccc3)nc3ccccc23)c1	7.5	-2.7	20.8*	-14.0	15.5	19.8*
CCc1n[nH]c(=S)n1/N=C/c1ccc2c(c1)OCO2	4.0	-14.7	4.8	-5.5	nt	nt
O=C(c1ccco1)N1CCN(Cc2cn[nH]c2-c2cccc3ccccc23)CC1	nt	-10.2	nt	12.7	nt	nt
Cc1nn(CC(=O)Nc2ccc(Cl)cn2)c(C)c1Br	2.4	13.3	-1.1	-7.9	nt	nt
CCCCCSc1nnc(-c2ccccc2NC(C)=O)c(=O)[nH]1	nt	-16.5	-1.8	-4.2	nt	nt
COc1ccc(NC(=O)C(NC(C)=O)C(=O)NCc2ccccc2)cc1 (centres undefined)	1.2	-5.4	0.0	1.7	nt	nt
CCc1nc2ccccc2c(C(=O)NCc2ccccc2)c1C	nt	-15.5	-0.8	-16.4	nt	nt
CC(CCc1ccccc1)NC(=O)CN1CCN(c2ccccc2)CC1 (centres undefined)	nt	-11.5	5.2	0.3	nt	nt
CN(C)Cc1ccc(F)cc1Sc1ccc(Cl)cc1Cl	10.9	-20.9	22.1*	-68.3	11.0	16.6
CC(=O)c1c(COC(=O)c2ccccc2Cl)nc2ccccc2[n+]1[O-]	nt	5.5	nt	9.3	nt	nt
COC(=O)c1nn(-c2ccccc2)c2nnc(Cc3ccc(C)cc3)c(=O)n12	0.5	-2.1	3.1	0.0	nt	nt
c1ccc(-c2ccccc2OCCCN2CCCCCC2)cc1	nt	-9.9	26.1*	-14.9	11.5	12.7
Cc1cccc(COCC(CC(C)C)N2CCN(C(=O)c3ccc(C(F)(F)F)cc3)CCC2=O)c1 (centres undefined)	13.7	-4.2	13.0	-22.6	nt	nt
CCCC(O)(CCC)C(=O)NN(C(=O)CCl)c1ccccc1	3.8	-7.5	1.4	0.6	nt	nt
Cc1nn(Cc2ccccc2)c(C)c1NC(=O)CSc1n[nH]c(C)c1[N+](=O)[O-]	0.3	14.7	-3.7	-10.9	nt	nt
CN1CCN(CCCCC(=O)c2ccccc2)CC1	2.3	-10.0	3.7	6.3	nt	nt
COc1ccc(-c2nc3ccccn3c2CN2CCN(c3ccccc3F)CC2)cc1	nt	-5.7	30.0*	-71.4	26.6*	20.7*
CC(OC(=O)CC(NC(=O)c1ccccc1Cl)c1ccccc1)C(=O)Nc1cccc(Cl)c1Cl (centres undefined)	8.9	-15.8	30.2*	-46.9	27.2*	17.5*
Cc1cccnc1NC1CCCCC1	nt	2.7	-0.6	2.8	nt	nt
O=C(c1ccco1)N1CCN(S(=O)(=O)c2ccc(S(=O)(=O)NC3CCCC3)cc2)CC1	11.0	7.5	20.3*	-17.0	4.3	2.4
CN(C)c1ccc2c3c(ccc(N(C)C)c13)C(=O)OC2	nt	-0.3	nt	19.0	nt	nt
SMILES	NPY Y2 blocker	NPY-Y2 PAM-ag	NPY Y1 blocker	NPY-Y1 PAM-ag	NPY1 antag conf	NPY-Y2 antag ct
CC1CC1c1ccc(/C=C(\C#N)C(=O)Nc2ccccc2Cl)o1 (centres undefined)	5.2	-3.3	23.3*	-2.2	11.3	8.0
CCC(C)C(=O)Nc1nc2ccc(OC)cc2s1 (centres undefined)	nt	24.6	nt	32.7	nt	nt
Cc1cc(SCC(=O)c2cccs2)nc2c(C)cccc12	11.6	-24.2	22.0*	-19.2	4.5	8.0
CC(=O)Nc1ccc(S(=O)(=O)Nc2nc(C)cc(-n3nc(C)cc3C)n2)cc1	5.2	-5.9	22.4*	-20.6	9.5	9.5
CCOC(=O)c1c(CSc2cccs2)n(C)c2cc(Br)c(O)c(CN(C)C)c12	nt	-52.9	59.4*	-60.0	51.2*	47.8*
S=C(N/N=C/c1ccccc1Cl)Nc1ccccc1	5.0	-14.8	9.9	-34.5	nt	nt
Cn1c(SCC(=O)N2CCCC2=O)nc2ccccc21	nt	8.8	10.6	4.1	nt	nt
Cc1cc2oc(C(=O)NCc3ccc4c(c3)OCO4)c(C)c2cc1C	15.1	-32.3	27.7*	-73.9	23.3*	18.4*
Cc1nn(-c2ccccc2)c(Oc2ccc(F)cc2)c1/C=N/n1cnnc1	4.3	3.9	20.2*	-0.3	4.8	0.8
Cc1ccc(Cn2nc(-c3ccccc3)nc2-c2ccccc2)cc1	14.2	-30.4	25.0*	-13.4	12.8	10.9
CCOC(=O)c1ccc(CNC(=O)CSc2nnnn2-c2ccc(Cl)cc2)o1	8.3	-14.5	20.4*	-8.6	10.4	12.1
CC(COc1ccccc1)N1CCC(CO)(Cc2ccccc2)CC1 (centres undefined)	nt	-5.5	-1.1	-5.8	nt	nt
CCCCOC(=O)c1cc(=O)[nH]c2ccc(C)cc12	nt	2.7	22.0*	-5.1	10.3	7.5
CCC(C)(C)c1nnc(NC(=O)c2cccc([N+](=O)[O-])c2)s1	0.0	6.2	4.8	0.3	nt	nt
CCOc1ccc(NC(=O)CSc2nc3ccccc3c(=O)n2CCCC(=O)NCCCN2CCCC2=O)cc1	nt	11.2	1.2	12.5	nt	nt
O=C(c1nn(Cc2ccccc2)c(=O)c2ccccc12)N1CCc2ccccc2C1	10.8	-12.8	9.0	-14.2	nt	nt
O=C1CCC(C(=O)OCC(=O)C23CC4CC(CC(C4)C2)C3)N1 (centres undefined)	-0.5	-1.7	23.4*	22.1	-2.2	0.6
Cc1cccc(OCc2n(CC(=O)OC3CC(C)CCC3C(C)C)c3ccccc3[n+]2C)c1 (centres undefined)	nt	-24.7	28.5*	-48.5	24.1*	38.9*
COc1cc2[nH]c(=S)nc(NC3CCCC3)c2cc1OC	nt	3.6	-4.3	19.6	nt	nt
COc1ccc2c(c1)/C(=N/OC(=O)c1cccs1)CCC2	nt	-7.4	11.3	-14.7	nt	nt
COc1cc(/C=N/N=C(/N)c2nonc2N)cc(Br)c1OCc1cccc(C)c1	10.9	-17.0	21.1*	-19.4	14.8	13.7
Cc1cc(C)c(CN2CCN(Cc3ccc(C)o3)C(CCO)C2)c(-n2cccn2)c1 (centres undefined)	nt	-19.2	28.7*	-9.3	7.5	7.1
